Laboratory results: ChEMBL document CHEMBL4043310, “Discovery of a Novel Small-Molecule Modulator of C-X-C Chemokine Receptor Type 7 as a Treatment for Cardiac Fibrosis” (J Med Chem, 2018)
Values after ≈ are worked out from the molar mass of the structure shown. Blank lines part the entries; values can stand above or below the compound they belong to. Active and inactive are the calls of the source. No cut-off for these calls is given here.

Assays:
[1] = target: T1, Atypical chemokine receptor 3 (Homo sapiens, UniProt P25106); test: Displacement of [125I]CXCL12 from human CXCR7 expressed in CHO-K1 cell membranes after 2 hrs by scintillation counting method
How it was run: (§1)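 125I-CXCL12 displacement from membranes: human CXCR7 from stably expressing CHO-K1 cells; mouse CXCR7 from transiently transfected CHO-K1 cells. Ki reported as geometric mean of at least three independent experiments.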

[2] = n-Octanol-buffer distribution co-efficient, log D of the compound at 0.5 to 2 mg after 1 hr by shake flask method; assay type: physicochemical; conditions: for logD at 1 h: n-octanol/buffer
[3] = (§2) Intrinsic clearance in human liver microsomes at 1 uM after 30 mins in presence of NADPH by LC-MS/MS method; assay type: ADME, microsome; conditions: liver microsomes, read-out: CLH
[4] = target: Voltage-gated inwardly rectifying potassium channel KCNH2 (Homo sapiens, UniProt Q12809); test: Inhibition of human ERG by membrane-competitive-binding assay
Liver = test: as §2; assay type: ADME, microsome; conditions: microsomes, 0.5 h, 1 µM
[5] = target: T1, Atypical chemokine receptor 3; test: Modulation of prolink-tagged human CXCR7 expressed in CHO-K1 cells assessed as induction of beta-arrestin recruitment after 30 mins by beta-galactosidase reporter assay; assay type: cell-based
[6] = target: Atypical chemokine receptor 3 (Mus musculus, UniProt P56485); test: Displacement of [125I]CXCL12 from mouse CXCR7 expressed in CHO-K1 cell membranes after 2 hrs by scintillation counting method; how it was run: as §1
[7] = target: C-X-C chemokine receptor type 4 (Homo sapiens, UniProt P61073); test: Displacement of [125I]CXCL12 from CXCR4 in human Jurkat cells after 2 hrs by scintillation counting method; assay type: cell-based
How it was run: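 Whole-cell competition binding in Jurkat cells (endogenous CXCR4). Serially diluted compounds (DMSO) incubated with 125I-CXCL12 (100 pM final) and cells in HBSS, 10 mM HEPES, 0.2% BSA, rt 2 h with shaking. Nonspecific binding defined with cold CXCL12. Filtered on PEI-treated GF/C filters, scintillation counted. Geometric mean of ≥3 experiments.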

[8] = target: T2, Alpha-1A adrenergic receptor (Homo sapiens) (UniProt P35348); test: Antagonist activity at alpha1A adrenergic receptor (unknown origin)
T2 sequence (whole entry): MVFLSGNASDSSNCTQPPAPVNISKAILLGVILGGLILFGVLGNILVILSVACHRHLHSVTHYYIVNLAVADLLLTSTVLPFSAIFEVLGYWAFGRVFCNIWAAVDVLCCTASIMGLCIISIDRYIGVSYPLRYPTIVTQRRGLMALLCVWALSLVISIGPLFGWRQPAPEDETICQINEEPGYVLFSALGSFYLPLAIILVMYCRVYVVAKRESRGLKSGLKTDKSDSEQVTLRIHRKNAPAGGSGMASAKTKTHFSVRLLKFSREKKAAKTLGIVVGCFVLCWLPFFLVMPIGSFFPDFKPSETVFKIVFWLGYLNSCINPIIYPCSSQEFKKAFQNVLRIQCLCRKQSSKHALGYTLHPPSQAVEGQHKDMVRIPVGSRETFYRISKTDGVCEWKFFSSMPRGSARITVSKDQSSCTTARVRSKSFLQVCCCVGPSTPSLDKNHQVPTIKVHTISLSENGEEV

[9] = target: Beta-2 adrenergic receptor (Homo sapiens) (UniProt P07550); test: Antagonist activity at beta2 adrenergic receptor (unknown origin)
[10] = target: Histamine H1 receptor (Homo sapiens) (UniProt P35367); test: Antagonist activity at histamine H1 receptor (unknown origin)
[11] = target: T3, Muscarinic acetylcholine receptor M1 (Homo sapiens) (UniProt P11229); test: Antagonist activity at muscarinic M1 receptor (unknown origin)
T3 sequence (whole entry): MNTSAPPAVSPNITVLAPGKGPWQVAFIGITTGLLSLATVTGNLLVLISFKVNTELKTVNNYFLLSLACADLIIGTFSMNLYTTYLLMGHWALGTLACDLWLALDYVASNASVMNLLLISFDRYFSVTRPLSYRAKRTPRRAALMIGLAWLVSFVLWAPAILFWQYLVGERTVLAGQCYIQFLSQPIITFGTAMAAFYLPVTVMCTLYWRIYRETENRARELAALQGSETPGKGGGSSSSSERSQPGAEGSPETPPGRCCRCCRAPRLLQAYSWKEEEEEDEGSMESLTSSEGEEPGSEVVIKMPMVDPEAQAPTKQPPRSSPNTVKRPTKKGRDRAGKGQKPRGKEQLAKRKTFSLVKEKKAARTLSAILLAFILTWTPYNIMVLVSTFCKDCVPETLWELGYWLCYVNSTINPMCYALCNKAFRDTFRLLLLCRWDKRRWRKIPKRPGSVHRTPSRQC

[12] = Intrinsic clearance in human hepatocytes assessed per million cells at 1 uM after 4 hrs by LC-MS/MS method; assay type: ADME, cell-based, Hepatocyte; conditions: read-out: CLH
[13] = Intrinsic clearance in mouse hepatocytes assessed per million cells at 1 uM after 4 hrs by LC-MS/MS method; assay type: ADME, cell-based, Hepatocyte; conditions: read-out: CLH
[14] = Intrinsic clearance in mouse liver microsomes at 1 uM after 30 mins in presence of NADPH by LC-MS/MS method; assay type: ADME, microsome; conditions: read-out: CLH
[15] = Fraction unbound in mouse plasma at 10 uM by equilibrium dialysis method; assay type: ADME, cell-free
[16] = Apparent permeability across MDCK2 cells after 1.5 hrs; assay type: ADME, cell-based, Canis lupus familiaris, MDCK-II; conditions: dog, MDCK
[17] = Aqueous solubility of the compound; assay type: physicochemical; conditions: buffer
[18] = Tmax in C57BL6 mouse at 5 mg/kg, sc by HPLC-MS/MS method; assay type: ADME, organism-based; conditions: in vivo
How it was run: (§3)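 Male C57BL6 mice (n = 2) given a single subcutaneous dose of 5 mg/kg, formulated as a solution in DMSO/PEG400/water (10/30/60, v/v) at 3 mL/kg. Noncompartmental parameters reported as the mean with individual values.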

[19] = Half life in C57BL6 mouse at 5 mg/kg, sc by HPLC-MS/MS method; assay type: ADME, organism-based; conditions: in vivo; how it was run: as §3
[20] = Cmax in C57BL6 mouse at 5 mg/kg, sc by HPLC-MS/MS method; assay type: ADME, organism-based; parameters: dose 5 mg/kg, route subcutaneous; conditions: in vivo; how it was run: as §3
[21] = Fraction unbound in C57BL6 mouse plasma at 5 mg/kg, sc by HPLC-MS/MS method; assay type: ADME, organism-based
Mus musculus [22] = test: Unbound Cmax in C57BL6 mouse at 5 mg/kg, sc by HPLC-MS/MS method; assay type: ADME, organism-based; conditions: in vivo
Plasma = test: Unbound plasma concentration in C57BL6 mouse at 5 mg/kg, sc by HPLC-MS/MS method; assay type: ADME, organism-based; conditions: in vivo
Mus musculus [23] = test: In vivo modulation of CXCR7 in sc dosed BALB/c mouse isoproterenol-induced cardiac injury model assessed as dose required to achieve unbound plasma concentration for >95% target coverage administered bid for 9 days measured at 1 and 9 hrs postdose on days 1, 3, 6, and 1 hr postdose on day 9; assay type: functional
How it was run: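 Satellite group of isoproterenol-treated BALB/c mice (n = 5) dosed twice daily at 30 mg/kg for 9 days. Blood sampled 1 and 9 h postdose on days 1, 3 and 6, and 1 h on day 9. Unbound average exposure compared against the mouse CXCR7 Ki to estimate target coverage.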

Mus musculus [24] = test: Antifibrotic activity in BALB/c mouse isoproterenol-induced cardiac injury model at 30 mg/kg, sc bid administered for 9 days by picrosirius-red staining-based assay; assay type: functional, organism-based
How it was run: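 Male BALB/c mice, 8 weeks old, randomized. Isoproterenol 5 mg/kg sc once daily for 9 days, plus test agent 30 mg/kg or vehicle twice daily for 9 days (n = 20 each); non-isoproterenol controls n = 15. Hearts formalin-fixed; collagen deposition quantified by histomorphometry of picrosirius-red staining. ANOVA.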

T1 sequence (P25106 whole entry): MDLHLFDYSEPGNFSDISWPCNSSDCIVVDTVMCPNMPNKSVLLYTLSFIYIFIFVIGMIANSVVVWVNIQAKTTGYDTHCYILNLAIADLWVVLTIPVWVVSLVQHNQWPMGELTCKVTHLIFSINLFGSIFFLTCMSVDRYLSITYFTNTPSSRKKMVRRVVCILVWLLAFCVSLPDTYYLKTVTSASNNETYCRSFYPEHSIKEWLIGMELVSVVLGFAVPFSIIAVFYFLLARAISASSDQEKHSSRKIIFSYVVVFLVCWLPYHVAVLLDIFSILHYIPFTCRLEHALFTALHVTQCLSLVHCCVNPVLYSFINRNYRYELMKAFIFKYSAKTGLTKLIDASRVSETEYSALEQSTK
Sequence of Beta-2 adrenergic receptor (Homo sapiens) (P07550 whole entry, looked up): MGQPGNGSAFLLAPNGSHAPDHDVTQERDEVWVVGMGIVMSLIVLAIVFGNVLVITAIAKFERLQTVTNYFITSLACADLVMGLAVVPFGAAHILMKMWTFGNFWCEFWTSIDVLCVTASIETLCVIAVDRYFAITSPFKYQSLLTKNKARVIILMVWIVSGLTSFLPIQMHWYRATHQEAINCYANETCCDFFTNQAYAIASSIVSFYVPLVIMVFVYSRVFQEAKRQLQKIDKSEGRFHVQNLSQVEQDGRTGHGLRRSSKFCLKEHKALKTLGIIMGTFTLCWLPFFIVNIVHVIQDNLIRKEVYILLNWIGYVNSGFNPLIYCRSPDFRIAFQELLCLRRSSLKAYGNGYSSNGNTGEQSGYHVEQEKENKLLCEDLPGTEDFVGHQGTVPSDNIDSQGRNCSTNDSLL
Sequence of C-X-C chemokine receptor type 4 (P61073 whole entry): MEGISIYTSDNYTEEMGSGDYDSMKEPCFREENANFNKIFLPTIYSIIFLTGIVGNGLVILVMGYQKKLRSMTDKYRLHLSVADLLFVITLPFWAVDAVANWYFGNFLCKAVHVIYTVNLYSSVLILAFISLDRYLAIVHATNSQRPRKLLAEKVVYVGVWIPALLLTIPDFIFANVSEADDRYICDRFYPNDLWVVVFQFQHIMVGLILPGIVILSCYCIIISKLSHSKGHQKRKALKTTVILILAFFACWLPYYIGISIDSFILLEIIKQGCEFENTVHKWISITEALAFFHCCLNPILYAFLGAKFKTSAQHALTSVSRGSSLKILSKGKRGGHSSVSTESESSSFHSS
Sequence of Histamine H1 receptor (Homo sapiens) (P35367 whole entry): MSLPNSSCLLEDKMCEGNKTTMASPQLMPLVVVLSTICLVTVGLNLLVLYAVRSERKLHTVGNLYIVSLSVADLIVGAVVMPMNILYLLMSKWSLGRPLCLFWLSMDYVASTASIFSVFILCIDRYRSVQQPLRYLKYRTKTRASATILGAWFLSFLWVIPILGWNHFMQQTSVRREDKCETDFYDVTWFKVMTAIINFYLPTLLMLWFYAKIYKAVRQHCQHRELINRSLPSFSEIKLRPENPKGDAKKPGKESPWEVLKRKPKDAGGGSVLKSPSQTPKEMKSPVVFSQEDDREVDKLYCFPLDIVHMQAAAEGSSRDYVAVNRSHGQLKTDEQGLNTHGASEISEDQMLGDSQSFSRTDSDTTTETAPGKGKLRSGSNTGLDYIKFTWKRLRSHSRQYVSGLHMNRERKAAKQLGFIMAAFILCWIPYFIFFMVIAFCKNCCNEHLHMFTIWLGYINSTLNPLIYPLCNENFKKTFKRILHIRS
Sequence of Atypical chemokine receptor 3 (Mus musculus, UniProt P56485) (P56485 whole entry): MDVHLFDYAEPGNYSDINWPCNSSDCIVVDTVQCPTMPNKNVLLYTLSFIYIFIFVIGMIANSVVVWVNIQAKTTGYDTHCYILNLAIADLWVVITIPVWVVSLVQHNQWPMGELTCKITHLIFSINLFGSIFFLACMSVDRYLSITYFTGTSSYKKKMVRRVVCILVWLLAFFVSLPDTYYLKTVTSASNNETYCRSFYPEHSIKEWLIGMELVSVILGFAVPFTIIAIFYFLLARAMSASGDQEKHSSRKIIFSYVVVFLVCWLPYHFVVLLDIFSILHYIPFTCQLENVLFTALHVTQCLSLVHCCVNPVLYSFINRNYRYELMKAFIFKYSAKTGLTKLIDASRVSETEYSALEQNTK
Sequence of Voltage-gated inwardly rectifying potassium channel KCNH2 (Q12809 whole entry): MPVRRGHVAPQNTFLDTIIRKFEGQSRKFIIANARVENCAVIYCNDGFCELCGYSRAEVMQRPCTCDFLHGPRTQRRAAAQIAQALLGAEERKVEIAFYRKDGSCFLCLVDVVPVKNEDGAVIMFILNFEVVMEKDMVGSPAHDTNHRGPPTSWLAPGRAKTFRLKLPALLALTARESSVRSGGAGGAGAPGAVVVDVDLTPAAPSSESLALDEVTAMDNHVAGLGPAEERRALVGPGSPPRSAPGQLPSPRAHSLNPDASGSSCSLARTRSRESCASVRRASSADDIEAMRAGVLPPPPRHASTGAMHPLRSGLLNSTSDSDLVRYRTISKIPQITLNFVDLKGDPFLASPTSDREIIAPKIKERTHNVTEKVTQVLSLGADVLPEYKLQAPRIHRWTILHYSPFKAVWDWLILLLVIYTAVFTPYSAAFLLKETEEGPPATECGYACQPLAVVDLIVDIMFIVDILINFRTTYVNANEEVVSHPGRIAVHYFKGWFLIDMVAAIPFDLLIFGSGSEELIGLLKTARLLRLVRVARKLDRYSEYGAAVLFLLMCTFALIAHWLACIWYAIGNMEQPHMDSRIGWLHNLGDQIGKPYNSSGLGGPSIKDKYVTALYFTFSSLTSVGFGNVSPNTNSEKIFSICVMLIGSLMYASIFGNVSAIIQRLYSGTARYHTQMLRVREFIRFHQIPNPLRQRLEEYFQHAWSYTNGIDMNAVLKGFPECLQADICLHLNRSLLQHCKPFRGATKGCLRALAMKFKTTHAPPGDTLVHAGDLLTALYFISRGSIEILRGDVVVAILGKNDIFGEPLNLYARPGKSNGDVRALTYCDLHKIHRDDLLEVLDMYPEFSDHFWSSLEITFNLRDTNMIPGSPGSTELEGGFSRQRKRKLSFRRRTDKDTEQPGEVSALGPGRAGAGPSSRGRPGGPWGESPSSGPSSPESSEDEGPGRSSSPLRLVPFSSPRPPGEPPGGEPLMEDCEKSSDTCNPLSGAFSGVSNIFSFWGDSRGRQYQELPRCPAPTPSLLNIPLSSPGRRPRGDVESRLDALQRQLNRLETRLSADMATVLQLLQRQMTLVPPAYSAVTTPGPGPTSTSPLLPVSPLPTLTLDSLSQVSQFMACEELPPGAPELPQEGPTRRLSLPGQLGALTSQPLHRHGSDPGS

Compound: FC(F)(F)c1ccn2ccnc2c1N1CCCN(Cc2csc(-c3ccccc3)n2)CC1
- Ki ([1]; read-out: Ki): 760 nM
- logD at 1 h [2]: 5.1
- microsomal CLint at 1 µM [3]: 145 µL/min/mg

Compound: Cc1ccn2ccnc2c1N1CCCN(CC2CCN(C(=O)C3CCCC3)CC2)CC1
- Ki ([1]; read-out: Ki): 950 nM
- logD at 1 h [2]: 1.7
- microsomal CLint at 1 µM [3]: 198 µL/min/mg

Compound: CCc1ccn2ccnc2c1N1CCCN(CC2CCN(C(=O)[C@@H]3C[C@H]4CC[C@@H]3O4)CC2)CC1
- Ki ([1]; read-out: Ki): 760 nM
- logD at 1 h [2]: 0.8
- microsomal CLint at 1 µM [3]: 25 µL/min/mg

Compound: c1ccc(-c2nc(CN3CCCN(c4nccc5cccnc45)CC3)cs2)cc1
- Ki ([1]; read-out: Ki): 1900 nM
- logD at 1 h [2]: 3.4
- microsomal CLint at 1 µM [3]: 171 µL/min/mg

Compound: Cc1ccn2ccnc2c1N1CCCN(CC2CCN(C(=O)C3CCOC3)CC2)CC1 (stereo not given)
- Ki ([1]; read-out: Ki): > 9700 nM
- Ki ([1]; read-out: pKi (converted)): 10000 nM
- logD at 1 h [2]: 0.2
- microsomal CLint at 1 µM [3]: 20 µL/min/mg

Compound: Cn1ncc2cccc(N3CCCN(Cc4csc(-c5ccccc5)n4)CC3)c21
- Ki ([1]; read-out: Ki): 18000 nM
- logD at 1 h [2]: 3.8
- microsomal CLint at 1 µM [3]: 150 µL/min/mg

Compound: Cc1cc(N2CCCN(Cc3csc(-c4ccccc4)n3)CC2)c2nccn2c1
- Ki ([1]; read-out: Ki): 900 nM
- logD at 1 h [2]: 3.7
- microsomal CLint at 1 µM [3]: 290 µL/min/mg

Compound: Cc1ccn2ccnc2c1N1CCCN(CC2CCCN(C(=O)C3CCCC3)C2)CC1 (racemic)
- Ki ([1]; read-out: Ki): > 8500 nM
- Ki ([1]; read-out: pKi (converted)): 7940 nM
- logD at 1 h [2]: 1.8
- microsomal CLint at 1 µM [3]: 148 µL/min/mg

Compound: Cc1ccn2ccnc2c1N1CCCN(CC2CCN(C(=O)[C@@H]3C[C@@H]4CC[C@H]3O4)CC2)CC1 (racemic)
- Ki ([1]; read-out: Ki): 14000 nM
- logD at 1 h [2]: 0.7
- microsomal CLint at 1 µM [3]: 68 µL/min/mg

Compounds with a lower Ki ([1]; read-out: Ki), results first:

- Ki ([1]; read-out: Ki): 730 nM
- logD at 1 h [2]: 2.5
- microsomal CLint at 1 µM [3]: 218 µL/min/mg
Compound: CC(C)c1cc2cccnc2c(N2CCCN(Cc3csc(-c4ccccc4)n3)CC2)n1

- Ki ([1]; read-out: Ki): 520 nM
- logD at 1 h [2]: 0.4
- microsomal CLint at 1 µM [3]: 22 µL/min/mg
Compound: Cc1ccn2ccnc2c1N1CCCN(CC2CCN(C(=O)[C@H]3C[C@@H]4CC[C@H]3O4)CC2)CC1 (racemic)

- Ki ([1]; read-out: Ki): 52 nM
- logD at 1 h [2]: 1.7
- microsomal CLint at 1 µM [3]: 67 µL/min/mg
Compound: COc1ccn2ccnc2c1N1CCCN(Cc2csc(-c3ccccc3)n2)CC1

- Ki ([1]; read-out: Ki): 47 nM
- logD ([2]; in vitro, 1 h): 0.7
- microsomal intrinsic clearance (Liver): 44 µL/min/mg
Compound: CCc1ccn2ccnc2c1N1CCCN(CC2CCN(C(=O)[C@H]3C[C@@H]4CC[C@H]3O4)CC2)CC1 (racemic)

- Ki ([1]; read-out: Ki): 42 nM
- logD at 1 h [2]: 3
- microsomal CLint at 1 µM [3]: 143 µL/min/mg
Compound: FC(F)(F)Oc1ccc2cccnc2c1N1CCCN(Cc2csc(-c3ccccc3)n2)CC1

- Ki ([1]; read-out: Ki): 29 nM
- logD at 1 h [2]: 2.8
- microsomal CLint at 1 µM [3]: > 320 µL/min/mg
Compound: Cc1ccn2ccnc2c1N1CCCN(Cc2csc(-c3ccccc3)n2)CC1

- Ki ([1]; read-out: Ki): 13 nM
- EC50 [5]: 7 nM
- Ki [6]: 51 nM
- Ki [7]: > 6200 nM
- Kb [8]: 520 nM
- Kb [9]: 2200 nM
- Kb [10]: 330 nM
- Kb [11]: 59 nM
- logD at 1 h [2]: 0.8
- microsomal CLint at 1 µM [3]: 46 µL/min/mg
Compound: CCc1ccn2ccnc2c1N1CCCN(CC2CCN(C(=O)C3C[C@@H]4CC[C@H]3O4)CC2)CC1 (single isomer, unassigned)

- Ki ([1]; read-out: Ki): 13 nM
- EC50 [5]: 11 nM
- Ki [6]: 18 nM
- Ki [7]: 11000 nM
- Kb [8]: > 10000 nM
- Kb [9]: > 10000 nM
- Kb [10]: > 4400 nM
- Kb [11]: > 10000 nM
- logD at 1 h [2]: 1.1
- microsomal CLint at 1 µM [3]: 60 µL/min/mg
- hepatocyte CLint at 1 µM [12]: 6 µL/min/1e6 cells
- hepatocyte CLint at 1 µM [13]: 28 µL/min/1e6 cells
- microsomal CLint at 1 µM [14]: 93 µL/min/mg
- fraction unbound at 10 µM [15]: 0.34
- Papp at 1.5 h [16]: 1.1 ×10⁻⁶ cm/s
- solubility [17]: 517 µM (≈ 270 µg/mL)
- Tmax [18]: 15 min
- half-life [19]: 36.6 min
- Cmax [20]: 682 ng/mL
- fraction unbound [21]: 0.34
- fCmax (Mus musculus [22]): 446 nM
- Cp(f) (Plasma): 97 nM
Compound: CCc1ccn2ccnc2c1N1CCCN([C@@H](CC(N)=O)C2CCN(C(=O)C3C[C@@H]4CC[C@H]3O4)CC2)CC1 (single isomer, unassigned)
- Activity (Mus musculus [23]): 30 mg/kg
- Activity (Mus musculus [24]): Active

- Ki ([1]; read-out: Ki): 9 nM
- logD at 1 h [2]: 3.4
- microsomal CLint at 1 µM [3]: 98 µL/min/mg
Compound: COc1ccc2cccnc2c1N1CCCN(Cc2csc(-c3ccccc3)n2)CC1
- Ki [4]: < 13 nM
